Test results: ChEMBL document CHEMBL1138222, “9-Benzylidene-naphtho[2,3-b]thiophen-4-ones as novel antimicrotubule agents-synthesis, antiproliferative activity, and inhibition of tubulin polymerization” (J Med Chem, 2006)

Tests used:
[1] = system: K562; experiment: Antiproliferative activity against human K562 cell line; format: functional, cell-based
[2] = biological target: Tubulin (Sus scrofa, UniProt P02554+P02550); experiment: Inhibition of tubulin polymerization in porcine brain
[3] = system: SK-OV-3; experiment: Antiproliferative activity against SKOV3 cells by XTT assay after 48 hrs; format: functional, cell-based; conditions: Homo sapiens, SK-OV-3, 48 h
Procedure, shortened: (§1)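 Tumour cell lines were seeded at 1 × 10^3 to 8 × 10^4 cells/well for logarithmic growth and exposed to a concentration series for 48 h. Proliferation was read as cellular metabolic activity by XTT. IC50 came from dose-response curves by nonlinear regression, with at least two replicates.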

[4] = Antiproliferative activity against KB/HeLa cells by XTT assay after 48 hrs; format: functional, cell-based; conditions: Homo sapiens; procedure, shortened: as §1
[5] = system: NCI-H460; experiment: Antiproliferative activity against NCI-H460 cells by XTT assay after 48 hrs; format: functional, cell-based; conditions: Homo sapiens, NCI-H460, 48 h; procedure, shortened: as §1
[6] = system: RKO; experiment: Antiproliferative activity against RKO cells by XTT assay after 48 hrs; format: functional, cell-based; conditions: Homo sapiens
Procedure, shortened: (§2)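 RKO colon adenocarcinoma cells carry an ecdysone-inducible p27kip1 vector. On day 1 they were plated with 3 µM ponasterone A (induced, 2 × 10^4 cells/well) or without it (not induced, 6 × 10^3 cells/well) and held 24 h at 37 °C. Compound or DMSO control was then added for 48 h at 37 °C, followed by a standard XTT read-out.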

[7] = system: SF-268; experiment: Antiproliferative activity against SF268 cells by XTT assay after 48 hrs; format: functional, cell-based; conditions: Homo sapiens, SF-268, 48 h; procedure, shortened: as §1
[8] = system: RKO; experiment: Antiproliferative activity against RKO cells with ectopic-induced p27kip1-expression by XTT assay after 48 hrs; format: functional, cell-based; conditions: Homo sapiens; procedure, shortened: as §2
[9] = Cell cycle arrest in KB/HeLa cells by accumulation at G1 phase at 0.3 nM; format: functional, cell-based; conditions: Homo sapiens
Procedure, shortened: (§3)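 Subconfluent KB/HeLa cells were treated with a concentration series for 24 h at 37 °C, then detached and fixed in 70% ethanol. DNA was stained with propidium iodide alongside RNase digestion and measured by flow cytometry. Phase fractions came from cell-cycle modelling software, and IC50 from nonlinear regression.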

[10] = Cell cycle arrest in KB/HeLa cells by accumulation at S phase at 316 nM; format: functional, cell-based; conditions: Homo sapiens; procedure, shortened: as §3
[11] = Cell cycle arrest in KB/HeLa cells by accumulation at G2/M phase at 100 nM; format: functional, cell-based; conditions: Homo sapiens; procedure, shortened: as §3
[12] = Cell cycle arrest in KB/HeLa cells by accumulation at S phase at 10 nM; format: functional, cell-based; conditions: Homo sapiens; procedure, shortened: as §3
[13] = Cell cycle arrest in KB/HeLa cells by accumulation at G2/M phase at 10 nM; format: functional, cell-based; conditions: Homo sapiens; procedure, shortened: as §3
[14] = Cell cycle arrest in KB/HeLa cells by accumulation at G2/M phase at 1 nM; format: functional, cell-based; conditions: Homo sapiens; procedure, shortened: as §3
[15] = Cell cycle arrest in KB/HeLa cells by accumulation at G1 phase at 1 nM; format: functional, cell-based; conditions: Homo sapiens; procedure, shortened: as §3
[16] = Cell cycle arrest in KB/HeLa cells by accumulation at G2/M phase at 31.6 nM; format: functional, cell-based; conditions: Homo sapiens; procedure, shortened: as §3
[17] = Cell cycle arrest in KB/HeLa cells by accumulation at G2/M phase; format: functional, cell-based; conditions: Homo sapiens; procedure, shortened: as §3
[18] = Cell cycle arrest in KB/HeLa cells by accumulation at G1 phase at 100 nM; format: functional, cell-based; conditions: Homo sapiens; procedure, shortened: as §3
[19] = Cell cycle arrest in KB/HeLa cells by accumulation at G1 phase at 31.6 nM; format: functional, cell-based; conditions: Homo sapiens; procedure, shortened: as §3
[20] = Cell cycle arrest in KB/HeLa cells by accumulation at S phase at 0.3 nM; format: functional, cell-based; conditions: Homo sapiens; procedure, shortened: as §3
[21] = Cell cycle arrest in KB/HeLa cells by accumulation at G1 phase at 316 nM; format: functional, cell-based; conditions: Homo sapiens; procedure, shortened: as §3
[22] = Cell cycle arrest in KB/HeLa cells by accumulation at S phase at 100 nM; format: functional, cell-based; conditions: Homo sapiens; procedure, shortened: as §3
[23] = Cell cycle arrest in KB/HeLa cells by accumulation at G1 phase at 10 nM; format: functional, cell-based; conditions: Homo sapiens; procedure, shortened: as §3
[24] = Cell cycle arrest in KB/HeLa cells by accumulation at G2/M phase at 316 nM; format: functional, cell-based; conditions: Homo sapiens; procedure, shortened: as §3
[25] = Cell cycle arrest in KB/HeLa cells by accumulation at G2/M phase at 0.3 nM; format: functional, cell-based; conditions: Homo sapiens; procedure, shortened: as §3
[26] = Cell cycle arrest in KB/HeLa cells by accumulation at S phase at 1 nM; format: functional, cell-based; conditions: Homo sapiens; procedure, shortened: as §3
[27] = Cell cycle arrest in KB/HeLa cells by accumulation at G1 phase at 3.16 nM; format: functional, cell-based; conditions: Homo sapiens; procedure, shortened: as §3
[28] = Cell cycle arrest in KB/HeLa cells by accumulation at S phase at 31.6 nM; format: functional, cell-based; conditions: Homo sapiens; procedure, shortened: as §3
[29] = Cell cycle arrest in KB/HeLa cells by accumulation at S phase at 3.16 nM; format: functional, cell-based; conditions: Homo sapiens; procedure, shortened: as §3
[30] = system: L1210; experiment: Antiproliferative activity against L1210 cells by XTT assay after 48 hrs; format: functional, cell-based; conditions: Mus musculus, L1210, 48 h; procedure, shortened: as §1
[31] = cells; conditions: Rattus norvegicus, LT12, 48 h
[32] = Cell cycle arrest in KB/HeLa cells by accumulation at G2/M phase at 3.16 nM; format: functional, cell-based; conditions: Homo sapiens
[33] = system: MDR; experiment: Antiproliferative activity against LT12 MDR cells by XTT assay after 48 hrs; format: functional, cell-based; conditions: Rattus norvegicus; procedure, shortened: as §1
[34] = system: P388; experiment: Antiproliferative activity against P388 ADR cells by XTT assay after 48 hrs; format: functional, cell-based; conditions: Mus musculus, P388, 48 h; procedure, shortened: as §1
[35] = system: L1210; experiment: Antiproliferative activity against L1210 VCR cells by XTT assay after 48 hrs; format: functional, cell-based; conditions: Mus musculus, L1210, 48 h; procedure, shortened: as §1
[36] = system: P388; experiment: Antiproliferative activity against P388 cells by XTT assay after 48 hrs; format: functional, cell-based; conditions: Mus musculus, P388, 48 h; procedure, shortened: as §1

O=C1c2ccccc2/C(=C/c2ccc([N+](=O)[O-])cc2)c2sccc21
IC50 [1]: 720 nM
IC50 [2]: > 10000 nM

O=C1c2ccccc2/C(=C/c2ccc(O)cc2)c2sccc21
IC50 [1]: 810 nM

COc1ccc(/C=C2/c3ccccc3C(=O)c3ccsc32)cc1
IC50 [1]: 440 nM
IC50 [2]: 3300 nM

COc1ccc(COc2c3ccccc3cc3sccc23)cc1
IC50 [3]: 270 nM
IC50 [4]: 470 nM
IC50 [1]: 250 nM
IC50 [5]: 980 nM
IC50 [6]: 280 nM
IC50 [7]: 430 nM
IC50 [2]: 1520 nM
IC50 [8]: > 9000 nM

COc1ccc(CC(=O)Oc2c3ccccc3cc3sccc23)cc1
IC50 [1]: 15000 nM
IC50 [2]: > 10000 nM

COc1cc2c(c(OC)c1OC)-c1ccc(OC)c(=O)cc1[C@@H](NC(C)=O)CC2 [COLCHICINE]
Activity [9]: 63.3%
Activity [10]: 5.2%
Activity [11]: 94.7%
Activity [12]: 35.7%
Activity [13]: 32.1%
Activity [14]: 10%
Activity [15]: 64.7%
Activity [16]: 87.6%
EC50 [17]: 14 nM
IC50 [4]: 30 nM
Activity [18]: 0.3%
Activity [19]: 0.5%
Activity [20]: 26.6%
Activity [21]: 0.3%
Activity [22]: 5.1%
Activity [23]: 32.2%
Activity [24]: 94.5%
Activity [25]: 10.1%
Activity [26]: 25.4%
Activity [27]: 64.3%
Activity [28]: 11.9%
IC50 [8]: > 10000 nM
Activity [29]: 25.1%

Cn1cc(/C=C2/c3ccccc3C(=O)c3ccsc32)c2ccccc21
IC50 [1]: 250 nM

O=C1c2ccccc2/C(=C/c2ccccc2)c2sccc21
IC50 [1]: 330 nM
IC50 [2]: 6200 nM

COC(=O)Nc1nc2cc(C(=O)c3cccs3)ccc2[nH]1 [NOCODAZOLE]
IC50 [30]: 50 nM
Activity [10]: 6%
IC50 [31]: 40 nM
Activity [11]: 51.4%
Activity [12]: 25.7%
Activity [13]: 10%
Activity [14]: 11.1%
Activity [32]: 10.6%
Activity [15]: 65.2%
Activity [16]: 9.9%
EC50 [17]: 91 nM
IC50 [4]: 140 nM
Activity [18]: 22.3%
Activity [19]: 64.4%
Activity [21]: 0.9%
IC50 [33]: 70 nM
IC50 [34]: 170 nM
Activity [22]: 26.1%
Activity [23]: 64.2%
Activity [24]: 93.2%
IC50 [35]: 90 nM
Activity [26]: 23.6%
Activity [27]: 64.6%
Activity [28]: 25.7%
IC50 [36]: 80 nM
IC50 [8]: > 10000 nM
Activity [29]: 24.8%

COc1ccc(/C=C2/c3ccccc3C(=O)c3ccsc32)cc1OC
IC50 [1]: 320 nM

O=[N+]([O-])c1ccc(COc2c3ccccc3cc3sccc23)cc1
IC50 [1]: 3130 nM

O=C1c2ccccc2/C(=C/c2ccc(O)c(O)c2)c2sccc21
IC50 [1]: 270 nM

COc1cc(/C=C2/c3ccccc3C(=O)c3ccsc32)cc(OC)c1OC
IC50 [1]: 600 nM
IC50 [2]: 7400 nM

COc1ccc(/C=C2/c3ccccc3C(=O)c3ccsc32)c(O)c1
IC50 [1]: 230 nM
IC50 [2]: 770 nM

COc1ccc(C(=O)Oc2c3ccccc3cc3sccc23)cc1
IC50 [1]: > 90000 nM
IC50 [2]: > 10000 nM

COc1ccc2[nH]cc(/C=C3/c4ccccc4C(=O)c4ccsc43)c2c1
IC50 [1]: 240 nM
